Laboratory results taken from paper PMC8800165 (Antiviral Research, 2022).
“And” between values parts separate entries of the source, which are not always exact repeats. Identical values can stand only once. Like-named read-outs stand apart in the source and are kept apart here.

Assays:
LLC-MK2 cells = assay: toxicity after incubation for 5 days in LLC-MK2 cells; assay type: cell-based; settings: read-out: Toxicity CC50 LLC-MK2
SARS-CoV-2 RdRp [1] = biological target: T1, SARS-CoV-2 RdRp (Severe acute respiratory syndrome coronavirus 2, UniProt P0DTD1); assay: Bio layer interferometry binding assay; settings: data not shown
SARS-CoV-2 RdRp [2] = biological target: T1, SARS-CoV-2 RdRp; assay: CoV-Gluc plus- and minus-strand RNA by real-time qRT-PCR; assay type: cell-based; settings: HEK293T, 2 μM or 10 μM, 24 h
SARS-CoV-2 RdRp [3] = biological target: T1, SARS-CoV-2 RdRp; settings: for inhibition ratio against SARS-CoV-2 RdRp: 10 μM, library screen; for TI (CC50/EC50): CC50 HEK293T / RdRp EC50
[4] = biological target: SARS-CoV-2 RdRp in the presence of nsp14 and nsp10 (Severe acute respiratory syndrome coronavirus 2, UniProt P0DTD1); assay: cell-based CoV-RdRp-Gluc system with nsp10/nsp14 proofreading function; settings: EC50 with nsp14/nsp10 over EC50 without
HCoV-OC43 = assay: anti-coronavirus CPE inhibition assay; assay type: cell-based; settings: read-out: EC50 HCoV-OC43 (CPE inhibition)
How it was run: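 HCT-8 cells (DMEM, 10% heat-inactivated FBS) seeded at 2 × 10^4/well for 24 h. Infected with HCoV-OC43 strain VR-1558 at MOI 0.1 in 2% FBS medium; two-fold serial dilutions of test compound (0.195–50 μM) added 1 h post-infection. Incubated 5 days at 33 °C, then MTS 3 h at 37 °C, A490. Means ± SD, three independent experiments.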

HCoV-NL63 = assay: anti-coronavirus CPE inhibition assay; assay type: cell-based; settings: read-out: EC50 HCoV-NL63 (CPE inhibition); LLC-MK2, MOI 0.01, 5 days, MTS
How it was run: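 LLC-MK2 cells (DMEM, 10% heat-inactivated FBS) seeded at 2 × 10^4/well for 24 h. Infected with HCoV-NL63 strain Amsterdam I at MOI 0.01 in 2% FBS medium; test compound in two-fold dilutions (0.195–50 μM) given 1 h post-infection. Incubated 5 days at 33 °C; MTS 3 h at 37 °C, A490. Means ± SD, three independent experiments.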

HEK293T cells = assay: cell toxicity assay, CCK-8 kit; assay type: cell-based; settings: HEK293T, 24 h, CCK-8
How it was run: (§1)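 HEK293T cells (DMEM, 10% FBS) seeded one day before treatment. Test compound added in […] for 24 h. CCK-8 (WST-8) reagent then added for 60 min at 37 °C, 5% CO2, and A450 read. CC50 derived from viability relative to DMSO-treated cells.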

HCT-8 cells = assay: toxicity after incubation for 5 days in HCT-8 cells; assay type: cell-based; settings: read-out: Toxicity CC50 HCT-8; incubation for 5 days
[5] = cell toxicity assay, CCK-8 kit; assay type: cell-based; settings: human, HEK293T cells
How it was run: as §1

[6] = toxicity after incubation for 5 days in HCT-8 cells; assay type: cell-based; settings: human, HCT-8 cells
[7] = Betacoronavirus 1, OC43, HCT-8, 120 h

For `Nc1ncnc2c1c(I)cn2[C@@H]1O[C@H](CO)[C@@H](O)[C@H]1O` [5-Iodotubercidin], the CC50 (LLC-MK2 cells) was 45.6 ± 5.15 µM, the “binding activity upon SARS-CoV-2 RdRp” value (SARS-CoV-2 RdRp [1]) was “did not detect the binding activity” and the “levels of plus-strand and minus-strand Gluc RNA” value (SARS-CoV-2 RdRp [2]) was “even better than the Remdesivir”. The “inhibition ratio against SARS-CoV-2 RdRp” value (SARS-CoV-2 RdRp [3]) was 85.69% and > 75%, the “TI (CC50/EC50)” value (SARS-CoV-2 RdRp [3]) was 79.28 and the “Ratio (12 + 14/12)” value [4] was 1.89. For the same molecule, the EC50 (HCoV-OC43; HCT-8, MOI 0.1, 5 days, MTS) was 1.56 µM, the EC50 (HCoV-NL63) was 3.62 µM and the CC50 (HEK293T cells) was 59.5 µM. It also gave a CC50 (HCT-8 cells) of 46.9 ± 2.37 µM.

For `Nc1nc2c(ncn2[C@H]2C[C@H](O)[C@@H](CO)O2)c(=S)[nH]1` [6-Thio-dG, 6-Thio-20-Deoxyguanosine], the CC50 (LLC-MK2 cells) was 68 ± 7.03 µM, the “inhibition ratio against SARS-CoV-2 RdRp” value (SARS-CoV-2 RdRp [3]) was 75.19% and > 75% and the “Ratio (12 + 14/12)” value [4] was 8.04. It also gave an EC50 (HCoV-OC43; HCT-8, MOI 0.1, 5 days, MTS) of 6.5 µM, an EC50 (HCoV-NL63) of 9.53 µM and a CC50 (HEK293T cells) greater than 100 µM. It also gave a CC50 (HCT-8 cells) of 63 ± 3.52 µM.

For `Nc1nc(F)nc2c1ncn2[C@@H]1O[C@H](COP(=O)(O)O)[C@@H](O)[C@@H]1O` [Fludarabine Phosphate], the “inhibition ratio against SARS-CoV-2 RdRp” value (SARS-CoV-2 RdRp [3]) was 89.78% and > 75%, the “TI (CC50/EC50)” value (SARS-CoV-2 RdRp [3]) was 70.15 and the “Ratio (12 + 14/12)” value [4] was 7.19. The EC50 (HCoV-OC43; [7]) was 3.11 µM, the CC50 at 24 h [5] was 65.2 µM and the CC50 at 5 days [6] was 37.5 ± 1.62 µM.

In the case of `Nc1nc(F)nc2c1ncn2[C@@H]1O[C@H](CO)[C@@H](O)[C@@H]1O` [Fludarabine], the “inhibition ratio against SARS-CoV-2 RdRp” value (SARS-CoV-2 RdRp [3]) is reported as 88.71% and > 75%, the “TI (CC50/EC50)” value (SARS-CoV-2 RdRp [3]) is reported as 50.58 and the “Ratio (12 + 14/12)” value [4] is reported as 11.53. For the same molecule, the EC50 (HCoV-OC43; [7]) was 4.56 µM, the CC50 at 24 h [5] was 53.6 µM and the CC50 at 5 days [6] was 40.4 ± 8.16 µM.

In the case of `CCC(CC)COC(=O)[C@H](C)N[P@](=O)(OC[C@H]1O[C@@](C#N)(c2ccc3c(N)ncnn23)[C@H](O)[C@@H]1O)Oc1ccccc1` [Remdesivir], the “TI (CC50/EC50)” value (SARS-CoV-2 RdRp [3]) is reported as greater than 93.46 and the CC50 at 24 h [5] is reported as greater than 100 µM.
